According to ChEMBL document CHEMBL2321775, “Synthesis and biological characterization of new aminophosphonates for mitochondrial pH determination by (31)P NMR spectroscopy” (J Med Chem, 2013):

Legend:
NIH3T3 [1] = assay: Cytotoxicity against mouse 3T3 cells assessed as LDH release per mg of protein at LD10 concentration after 1 hr by spectrophotometric analysis; type: cell-based; conditions: nih3t3, 1 h
Outline: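 LDH released into the supernatant was measured after 1 h with a kit and expressed per mg protein. Total LDH was obtained from a Triton X-100 (1%) lysis control. Means of 3−6 independent experiments.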

Liver [2] = assay: Toxicity against Sprague-Dawley rat liver assessed as ATP content incubated for 1 hr followed by compound washout measured after 10 mins; type: tissue-based
Outline: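 Rat livers perfused at 37 °C with KH buffer containing 0.1 mM compound for 1 h, then washed out for 10 min with cold KH. Organ freeze-clamped in liquid nitrogen and ATP measured enzymatically in perchloric extracts, given as μmol/g. Mean ± SD of 3−9 experiments.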

[3] = Toxicity against Chlamydomonas reinhardtii D66 assessed as loss of photosynthetic activity after 1 hr; conditions: Chlamydomonas reinhardtii D66 cells, read-out: LD50
Outline: (§1)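 Cell wall-less C. reinhardtii D66 grown in Tris acetate phosphate medium to 1−5 × 10^6 cells/mL at 25 °C. Exposed 1 h at 25 °C to 0.01−1 mM compound (DMSO ≤0.1%), under saturating light for photosynthesis or in the dark for respiration. NaHCO3 added (1 mM), then O2 measured by Clark electrode against DMSO control. LD50 is the concentration giving 50% activity loss.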

Liver [4] = assay: Toxicity against Sprague-Dawley rat liver assessed as respiratory control ratio incubated for 1 hr followed by compound washout measured after 10 mins; type: tissue-based
Outline: (§2)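 Livers perfused at 37 °C with 0.1 mM compound for 1 h, then 10 min cold KH washout. Mitochondria isolated in ice-cold 0.3 M sucrose by differential centrifugation for membrane potential measurement. RCR was taken as respiration with 0.5 mM ADP divided by respiration after ADP phosphorylation ended, in KH2PO4/EDTA/MOPS/MgCl2 with glutamate 20 mM and malate 1 mM, pH 7.2, 37 °C. Mean ± SD.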

Liver [5] = assay: Toxicity against Sprague-Dawley rat liver assessed as mitochondrial membrane potential incubated for 1 hr followed by compound washout measured after 10 mins; type: tissue-based; outline: as §2
[6] = Toxicity against Chlamydomonas reinhardtii D66 assessed as loss of respiratory activity after 1 hr; conditions: Chlamydomonas reinhardtii D66 cells, read-out: LD50; outline: as §1
[7] = (§3) Cytotoxicity against mouse 3T3 cells assessed as cell viability after 3 hrs by spectrophotometric analysis; type: cell-based, NIH3T3; conditions: 3T3 cells (NIH3T3), read-out: LD50
Outline: (§4)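 Confluent 3T3 fibroblasts (DMEM, 10% FCS, 37 °C, 5% CO2) were switched to phenol red-free DMEM with 1% glucose and exposed 3 h to compound at 0.01−5 mM final (0.1% DMSO). Cells were then given neutral red (50 μg/mL, 2% FCS MEM) for 2 h and read at 540 nm. LD50 and LD10 were taken from dose−response curves over 3−6 experiments.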

NIH3T3 [8] = assay: as §3; type: cell-based; conditions: nih3t3, 3 h; outline: as §4
[9] = Drug uptake in Sprague-Dawley rat liver mitochondria incubated for 1 hr followed by compound washout measured after 10 mins; type: ADME
Outline: (§5)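 Sprague−Dawley male rat livers (120−150 g) perfused via the portal vein, non-recirculating, at 37 °C with KH bicarbonate buffer (95% O2/5% CO2, pH 7.35) at 3 mL/min/g. After 30 min equilibration, 0.1 mM compound was given for 1 h, followed by a 10 min ice-cold KH washout. Liver homogenised in 0.25 M sucrose/10 mM HEPES pH 7.5; cytosol and mitochondria separated by differential centrifugation and levels reported as μmol/g. 3−9 experiments, mean ± SD.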

[10] = Drug uptake in Sprague-Dawley rat liver cytosol incubated for 1 hr followed by compound washout measured after 10 mins; type: ADME, tissue-based; outline: as §5
[11] = Dissociation constant, pKa of the compound in Krebs-Henseleit buffer; type: physicochemical
Outline: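 31P NMR titration at 25 °C in Krebs−Henseleit buffer, with shifts referenced to external phosphoric acid and a D2O capillary as lock. Diethoxyphosphoryl shift plotted against pH (range 1.5−12) and fitted to the Henderson−Hasselbalch equation by nonlinear regression. Three independent titrations per compound, mean ± SEM.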

[12] = Drug uptake in Sprague-Dawley rat liver mitochondria incubated for 1 hr followed by compound washout measured after 10 mins by 31P-NMR analysis; type: ADME; outline: as §5
Liver [13] = assay: Metabolic stability in Sprague-Dawley rat liver incubated for 1 hr followed by compound washout measured after 10 mins by 31P-NMR analysis; type: ADME, tissue-based
[14] = Drug uptake in Sprague-Dawley rat liver cytosol incubated for 1 hr followed by compound washout measured after 10 mins by 31P-NMR analysis; type: ADME, tissue-based; outline: as §5

Structure (SMILES) | Activity (NIH3T3 [1]) [IU] | Activity (Liver [2]) [µmol/g] | LC50 at 1 h [3] [µM] | Ratio (Liver [4]) | Activity (Liver [5]) [mV] | LC50 at 1 h [6] [µM] | CC50 at 3 h [7] [µM] | LD10 (NIH3T3 [8]) [mM] | Drug uptake [9] [µmol/g] | Drug uptake [10] [µmol/g] | pKa [11] | Drug uptake [12] | Stability (Liver [13]) | Drug uptake [14]
CC(C)(C)/[N+]([O-])=C/c1ccccc1 | 14.2 | 2.11 | > 500 | 5.5 | 178.9 | > 500 | 7200 | 4.1 | < 0.05 | 0.88 |  |  |  | 
CCCNC(C)(C)P(=O)(OCC)OCC | 11.9 | 2.33 |  | 5.9 | 181.3 |  |  | 76 | < 0.05 | 0.56 | 6.99 |  |  | 
CCOP(=O)(OCC)C1(C)CCCN1 (stereo not drawn) | 13.1 |  | > 1000 |  |  | > 1000 |  | 78 |  |  | 7.01 |  |  | 
CC(C)(C)/[N+]([O-])=C/c1ccc(OCCCC[P+](c2ccccc2)(c2ccccc2)c2ccccc2)cc1.[Br-] | 49.7 | 1.95 | 100 | 4.7 | 170.7 | 50 | 200 | 0.05 | 1.95 | 0.12 |  | Active | Stable | Not Active
CCOP(=O)(OCC)C(C)(C)NCCCC[P+](c1ccccc1)(c1ccccc1)c1ccccc1.[Br-] | 10.2 |  | 500 |  |  | 400 | 700 | 0.4 |  |  | 5.9 |  |  | 
CCOP(=O)(OCC)C(C)(C)NCCCCCC[P+](c1ccccc1)(c1ccccc1)c1ccccc1.[Br-] | 14.9 | 2.29 | 250 | 5.7 | 174.2 | 100 | 600 | 0.2 | 1.55 | 0.93 | 6.53 |  |  | 
CCOP(=O)(OCC)C(C)(C)NCCCCCCCC[P+](c1ccccc1)(c1ccccc1)c1ccccc1.[Br-] | 17.7 | 2.08 | 100 | 5.2 | 171.9 | 75 | 300 | 0.15 | 1.32 | 0.64 | 6.94 | Active | Stable | Active
CCOP(=O)(OCC)C(C)(C)NCCCCCCCCCCCC[P+](c1ccccc1)(c1ccccc1)c1ccccc1.[Br-] | 44.7 |  | < 25 |  |  | < 25 | 100 | 0.05 |  |  | 6.85 |  |  | 
CCOP(=O)(OCC)C(C)(CCC[P+](c1ccccc1)(c1ccccc1)c1ccccc1)NCC(C)C.[Br-] (racemic) | 12.9 |  | 300 |  |  | 300 | 700 | 0.5 |  |  | 5.39 |  |  | 
CCOP(=O)(OCC)C(NCCCC[P+](c1ccccc1)(c1ccccc1)c1ccccc1)C(C)C.[Br-] (racemic) | 10.7 |  | 250 |  |  | 150 | 600 | 0.3 |  |  | 5.47 |  |  | 
CCOP(=O)(OCC)C(NCCCCCC[P+](c1ccccc1)(c1ccccc1)c1ccccc1)C(C)C.[Br-] (racemic) | 15.9 |  | 130 |  |  | 130 | 500 | 0.2 |  |  | 5.99 |  |  | 
CCOP(=O)(OCC)C(NCCCCCCCC[P+](c1ccccc1)(c1ccccc1)c1ccccc1)C(C)C.[Br-] (racemic) | 49.4 |  | 25 |  |  | 25 | 300 | 0.05 |  |  | 6.23 |  |  | 
CCOP(=O)(OCC)C(NCCCCCCCCCCCC[P+](c1ccccc1)(c1ccccc1)c1ccccc1)C(C)C.[Br-] (racemic) | 52.7 |  | < 10 |  |  | < 10 | 20 | 0.01 |  |  | 6.38 |  |  | 
CCOP(=O)(OCC)C(NCCCCCC[P+](c1ccccc1)(c1ccccc1)c1ccccc1)C(C)(C)C.[Br-] (racemic) | 16.7 |  |  |  |  |  | 300 | 0.2 |  |  | 5.63 |  |  | 
CCOP(=O)(OCC)C(C)(N)CCC[P+](c1ccccc1)(c1ccccc1)c1ccccc1 (racemic) |  |  |  |  |  |  |  |  |  |  | 5.13 |  |  | 
